Source: ChEMBL document CHEMBL2440084, “Design and bio-evaluation of indole derivatives as potent Kv1.5 inhibitors” (Bioorg Med Chem, 2013)
pIC50: −log10 of the molar value.

What was measured:
[1] = target: T1, Potassium voltage-gated channel subfamily A member 5 (Homo sapiens, UniProt P22460); experiment: Inhibition of human Kv1.5 channel expressed in HEK293 cells by whole cell patch clamp technique; assay type: cell-based
In short: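 HEK 293 cells stably expressing hKv1.5 were grown at 37 °C with 10% FBS and 0.2 mg/mL geneticin, trypsinized and used the same day. Whole-cell I_Kur was evoked by 500-ms steps to +60 mV from -80 mV at 0.1 Hz, at 25 °C. Compound was applied ≥5 min after current stabilized. IC50 came from cell-by-cell Hill fits, ≥3 cells per concentration, mean ± SD, n = 3.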

Homo sapiens = species on record: Homo sapiens; experiment: Selectivity ratio of IC50 for human ERG channel to IC50 for human Kv1.5 channel
[2] = target: Voltage-gated inwardly rectifying potassium channel KCNH2 (Homo sapiens, UniProt Q12809); experiment: Inhibition of human ERG channel expressed in CHO cells by whole cell patch clamp technique; assay type: cell-based
Chain of Voltage-gated inwardly rectifying potassium channel KCNH2 (Q12809 whole entry): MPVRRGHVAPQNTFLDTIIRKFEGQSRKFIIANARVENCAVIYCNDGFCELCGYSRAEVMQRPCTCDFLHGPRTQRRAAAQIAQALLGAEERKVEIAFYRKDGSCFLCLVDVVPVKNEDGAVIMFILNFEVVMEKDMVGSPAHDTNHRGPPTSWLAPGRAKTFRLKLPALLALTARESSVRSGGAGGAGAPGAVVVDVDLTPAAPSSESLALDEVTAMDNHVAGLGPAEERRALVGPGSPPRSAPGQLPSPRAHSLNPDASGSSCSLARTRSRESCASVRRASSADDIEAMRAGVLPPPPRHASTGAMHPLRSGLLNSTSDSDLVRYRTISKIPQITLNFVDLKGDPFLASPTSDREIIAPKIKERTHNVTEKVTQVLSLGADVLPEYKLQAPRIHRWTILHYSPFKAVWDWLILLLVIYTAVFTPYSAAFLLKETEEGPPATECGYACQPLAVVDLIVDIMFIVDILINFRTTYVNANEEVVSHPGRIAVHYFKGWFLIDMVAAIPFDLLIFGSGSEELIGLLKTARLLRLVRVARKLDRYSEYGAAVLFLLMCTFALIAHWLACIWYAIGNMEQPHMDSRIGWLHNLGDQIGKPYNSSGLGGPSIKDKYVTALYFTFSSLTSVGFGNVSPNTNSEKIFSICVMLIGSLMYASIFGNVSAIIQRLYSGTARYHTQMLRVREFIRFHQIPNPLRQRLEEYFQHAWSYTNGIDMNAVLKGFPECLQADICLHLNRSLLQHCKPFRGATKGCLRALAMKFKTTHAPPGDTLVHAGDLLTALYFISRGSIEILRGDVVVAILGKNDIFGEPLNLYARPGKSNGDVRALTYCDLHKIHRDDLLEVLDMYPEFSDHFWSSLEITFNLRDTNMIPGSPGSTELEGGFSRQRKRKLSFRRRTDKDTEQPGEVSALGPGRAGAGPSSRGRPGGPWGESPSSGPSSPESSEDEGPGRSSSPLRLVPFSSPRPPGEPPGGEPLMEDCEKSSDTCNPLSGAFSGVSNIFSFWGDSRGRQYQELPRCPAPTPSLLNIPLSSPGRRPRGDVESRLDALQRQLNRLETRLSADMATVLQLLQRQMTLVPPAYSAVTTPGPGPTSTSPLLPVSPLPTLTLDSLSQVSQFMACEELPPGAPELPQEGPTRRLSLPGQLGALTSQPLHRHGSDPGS

[3] = target: T1, Potassium voltage-gated channel subfamily A member 5; experiment: Inhibition of human Kv1.5 channel expressed in HEK293 cells at 10 uM by whole cell patch clamp technique; assay type: cell-based
Rattus norvegicus = species on record: Rattus norvegicus; experiment: Prolongation of atrial effective refractory period in left atrium of Sprague-Dawley rat heart after 10 mins; assay type: functional, tissue-based; conditions: Cardiac atrium
In short: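 Male SD rats (230 ± 30 g) were anesthetized with i.p. chloral hydrate. Left atrium and right ventricle were isolated into Krebs-Henseleit solution at pH 7.4, gassed with 95% O2/5% CO2. Compound was added cumulatively at 0.1, 1.0, 10 and 50 μmol/L, with 10 min equilibration each. ERP was recorded before and after compound. Values are mean ± SEM, n = 3, compared by Student's t test.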

HEK293 = experiment: Selectivity ratio of IC50 for sodium channel in guinea pig ventricular myocytes to IC50 for human Kv1.5 channel expressed in HEK293 cells; assay type: cell-based
[4] = Inhibition of sodium channel in guinea pig ventricular myocytes by whole cell patch clamp technique; assay type: cell-based; conditions: Cavia porcellus, Ventricular myocyte
In short: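 Whole-cell I_Na was recorded in enzymatically isolated ventricular myocytes, using only quiescent, rod-shaped, striated cells, at 25 °C. Holding potential was -90 mV, with 30-ms pulses from -80 to +40 mV in 10-mV increments at 0.5 Hz. Compound was applied ≥5 min after current stabilized. IC50 came from cell-by-cell Hill fits, ≥3 cells per concentration, mean ± SD.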

[5] = Effect on ventricular effective refractory period in right ventricle of Sprague-Dawley rat heart at 0.1 to 50 umol/L after 10 mins

T1 sequence (P22460 whole entry): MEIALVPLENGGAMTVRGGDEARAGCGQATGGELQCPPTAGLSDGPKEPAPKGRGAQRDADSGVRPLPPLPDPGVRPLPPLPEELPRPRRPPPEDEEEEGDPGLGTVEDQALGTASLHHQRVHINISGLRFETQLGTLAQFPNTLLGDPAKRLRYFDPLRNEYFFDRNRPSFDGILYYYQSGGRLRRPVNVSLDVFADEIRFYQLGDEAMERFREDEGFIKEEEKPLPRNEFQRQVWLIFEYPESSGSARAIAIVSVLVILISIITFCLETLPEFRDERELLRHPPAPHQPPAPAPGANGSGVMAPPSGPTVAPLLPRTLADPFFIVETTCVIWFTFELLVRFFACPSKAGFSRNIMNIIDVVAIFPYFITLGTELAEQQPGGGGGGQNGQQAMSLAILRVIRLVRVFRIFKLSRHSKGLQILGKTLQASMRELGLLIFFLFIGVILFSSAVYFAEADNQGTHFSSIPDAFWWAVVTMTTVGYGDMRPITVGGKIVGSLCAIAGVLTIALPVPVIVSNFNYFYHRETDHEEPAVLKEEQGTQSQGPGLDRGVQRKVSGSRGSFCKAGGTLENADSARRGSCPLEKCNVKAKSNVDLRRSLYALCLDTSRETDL

| Structure (SMILES) | pIC50 [1] | inhibition [1] | other results |
| --- | --- | --- | --- |
| COc1ccc(NC(=O)Cn2cc(CCNS(=O)(=O)c3ccc(C)cc3)c3ccccc32)cc1 | 4.41 | Dose-dependent effect | – |
| COC(=O)C(Cc1c[nH]c2ccccc12)NS(=O)(=O)c1ccc(OC(C)C)cc1 (stereo not drawn) | 5.41 | Dose-dependent effect | – |
| Cc1ccc(S(=O)(=O)N/N=C/c2cn(CC(=O)Nc3ccc(C)cc3C)c3ccccc23)cc1 | 4.62 | Dose-dependent effect | – |
| Cc1ccc(S(=O)(=O)NCCc2cn(CC(=O)Nc3ccc(Cl)cc3)c3ccccc23)cc1 | 4.89 | Dose-dependent effect | – |
| CCCCOc1ccc(S(=O)(=O)NC(Cc2c[nH]c3ccccc23)C(=O)O)cc1 (stereo not drawn) | 4.18 | Dose-dependent effect | – |
| CCCCOc1ccc(S(=O)(=O)NC(Cc2ccccc2)C(=O)OC)cc1 (stereo not drawn) | 3.96 | Dose-dependent effect | – |
| COC(=O)C(Cc1c[nH]c2ccccc12)NS(=O)(=O)c1ccc(F)cc1 (stereo not drawn) | 5.19 | Dose-dependent effect | – |
| CCCCOc1ccc(S(=O)(=O)NCCc2c[nH]c3ccccc23)cc1 | 5.00 | Dose-dependent effect | Ratio IC50 (Homo sapiens): 0.32; pIC50 [2]: 5.50 |
| COC(=O)C(Cc1c[nH]c2ccccc12)NS(=O)(=O)c1ccc(OC)cc1 (stereo not drawn) | 5.26 | Dose-dependent effect | – |
| COc1ccc(S(=O)(=O)NCCc2cn(CC(=O)Nc3ccc(Cl)cc3)c3ccccc23)cc1 | 5.50 | Dose-dependent effect | – |
| CCCCOc1ccc(S(=O)(=O)NCCc2cn(CC(=O)Nc3ccc(Cl)cc3)c3ccccc23)cc1 | 3.73 | Dose-dependent effect | – |
| CCCCOc1ccc(S(=O)(=O)NC(Cc2c[nH]c3ccccc23)C(=O)OC)cc1 (stereo not drawn) | 5.08 | Dose-dependent effect | inhibition [3]: 52% |
| Cc1ccc(S(=O)(=O)N/N=C/c2cn(CC(=O)Nc3ccc(C)c(C)c3)c3ccccc23)cc1 | 4.95 | Dose-dependent effect | – |
| COc1ccc(NC(=O)Cn2cc(/C=N/NS(=O)(=O)c3ccc(C)cc3)c3ccccc32)cc1 | 4.77 | Dose-dependent effect | – |
| COC(=O)C(Cc1c[nH]c2ccccc12)NS(=O)(=O)c1ccc(OCC(C)C)cc1 (stereo not drawn) | 5.45 | Dose-dependent effect | – |
| COC(=O)C(Cc1c[nH]c2ccccc12)NS(=O)(=O)c1ccc(C)cc1 (stereo not drawn) | 5.33 | Dose-dependent effect | – |
| COc1ccc2c(c1)c(/C=N/NS(=O)(=O)c1ccc(C)cc1)cn2CC(=O)Nc1ccccc1 | 5.43 | Dose-dependent effect | – |
| CCCCOc1ccc(S(=O)(=O)NCCc2cn(CC(=O)Nc3ccc(OC)cc3)c3ccccc23)cc1 | 5.21 | Dose-dependent effect | – |

Compounds with a higher pIC50 [1], results first:

| pIC50 [1] | inhibition [1] | Structure (SMILES) | other results |
| --- | --- | --- | --- |
| 5.62 | Dose-dependent effect | COC(=O)C(Cc1c[nH]c2ccccc12)NS(=O)(=O)c1ccc(OC2CCCC2)cc1 (stereo not drawn) | – |
| 5.65 | Dose-dependent effect | COC(=O)C(Cc1c[nH]c2ccccc12)NS(=O)(=O)c1ccc(Br)cc1 (stereo not drawn) | – |
| 5.72 | Dose-dependent effect | Cc1ccc(S(=O)(=O)N/N=C/c2cn(CC(=O)Nc3ccc(Cl)cc3)c3ccccc23)cc1 | – |
| 6.13 | Dose-dependent effect | Cc1ccc(S(=O)(=O)N/N=C/c2cn(CC(=O)Nc3ccccc3Cl)c3ccccc23)cc1 | Ratio IC50 (Homo sapiens): 25.2; pIC50 [2]: 4.73 |
| 6.29 | Dose-dependent effect | COc1ccc2c(c1)c(/C=N/NS(=O)(=O)c1ccc(C)cc1)cn2CC(=O)Nc1ccc(Cl)cc1 | Activity (Rattus norvegicus): Dose-dependent effect; Ratio IC50 (HEK293): 103; pIC50 [4]: 4.28; Ratio IC50 (Homo sapiens): 820; pIC50 [2]: 3.38; Activity [5]: Non-toxic |
| 5.76 | Dose-dependent effect | COc1ccc(NC(=O)Cn2cc(CCNS(=O)(=O)c3ccc(OC)cc3)c3ccccc32)cc1 | Ratio IC50 (Homo sapiens): 5.95; pIC50 [2]: 4.99 |
| 6.09 | Dose-dependent effect | Cc1ccc(S(=O)(=O)N/N=C/c2cn(CC(=O)Nc3ccccc3)c3ccccc23)cc1 | Ratio IC50 (HEK293): 96.3; pIC50 [4]: 4.11; Ratio IC50 (Homo sapiens): 53.9; pIC50 [2]: 4.36 |
| 5.67 | Dose-dependent effect | CCC(=O)Oc1ccc(NC(=O)Cn2cc(/C=N/NS(=O)(=O)c3ccc(C)cc3)c3ccccc32)cc1 | – |
| 5.75 | Dose-dependent effect | Cc1ccc(S(=O)(=O)N/N=C/c2cn(CC(=O)Nc3cc(C)ccc3C)c3ccccc23)cc1 | – |
| 6.60 | Dose-dependent effect | Cc1ccc(S(=O)(=O)N/N=C/c2cn(CC(=O)Nc3ccc(F)cc3F)c3ccccc23)cc1 | Activity (Rattus norvegicus): Dose-dependent effect; Ratio IC50 (HEK293): 459; pIC50 [4]: 3.94; Ratio IC50 (Homo sapiens): 172; pIC50 [2]: 4.37; Activity [5]: Non-toxic |
| 5.82 | Dose-dependent effect | Cc1ccc(S(=O)(=O)N/N=C/c2cn(CC(=O)Nc3ccc(OC(F)(F)F)cc3)c3ccccc23)cc1 | – |
| 5.66 | Dose-dependent effect | COc1ccc2c(c1)c(/C=N/NS(=O)(=O)c1ccc(C)cc1)cn2CC(=O)Nc1ccc(F)cc1F | – |
